Source: ChEMBL document CHEMBL5303300, “EUbOPEN Chemogenomics Library - Multiplex” (2023)
Several values for one entry are separate records, joined by “and”; a condition that tells them apart may be missing. Identical values can stand only once.

System: HEK-293T
Experiment: Multiplex assay against HEK293T
Assay type: toxicity, cell-based
Details: human, number of replicates 2
How it was run: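 Hoechst33342, BioTracker Green Microtubule Cytoskeleton Dye, MitoTracker Red and Annexin V Alexa Fluor 680 were added to live cells at seeding, and imaging on a CQ1 microscope at 37°C and 5% CO2 followed compound addition. Gating by CellPathfinder machine learning separated cells into Hoechst high-intensity objects or normal cells, then normal cells into healthy, pyknosed or fragmented nuclei, then pyknosed cells into mitotic or apoptotic. Per cents of healthy-nucleus cells are reported for the tubulin, mitochondrial-mass and membrane-permeability phenotypes.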

[1] = 12 h, 1 µM, compound concentration 1 uM
[2] = 12 h, 10 µM, compound concentration 10 uM
[3] = 24 h, 1 µM, compound concentration 1 uM
[4] = 24 h, 10 µM, compound concentration 10 uM
[5] = 48 h, 1 µM, compound concentration 1 uM
[6] = 48 h, 10 µM, compound concentration 10 uM

## CNS(=O)(=O)c1ccc(N(C)C)c(Nc2ncnc3cc(OC)c(OC)cc23)c1
[1]
  Population Apoptotic (%): 51% and 45%
  Population Fragmented Nuclei (%): 3% and 2%
  Population Healthy Nuclei (%): 81% and 83%
  Population Hoechst High Intensity Objects (%): 5% and 8%
  Population Membrane Permeable-Phenotype (%): 2%
  Population Mitochondria Different-Phenotype (%): 17% and 12%
  Population Mitotic Cells (%): 48% and 54%
  Population Normal (%): 94% and 91%
  Population Pyknosed Nuclei (%): 14%
  Population Tubulin-Different-Phenotype (%): 37% and 34%
  Total Cell Count: 547 and 550
[2]
  Population Apoptotic (%): 47% and 54%
  Population Fragmented Nuclei (%): 2% and 3%
  Population Healthy Nuclei (%): 87% and 88%
  Population Hoechst High Intensity Objects (%): 7%
  Population Membrane Permeable-Phenotype (%): 2% and 1%
  Population Mitochondria Different-Phenotype (%): 26% and 24%
  Population Mitotic Cells (%): 52% and 45%
  Population Normal (%): 92%
  Population Pyknosed Nuclei (%): 9% and 8%
  Population Tubulin-Different-Phenotype (%): 59%
  Total Cell Count: 607
[3]
  Population Apoptotic (%): 45% and 47%
  Population Fragmented Nuclei (%): 5% and 7%
  Population Healthy Nuclei (%): 86% and 84%
  Population Hoechst High Intensity Objects (%): 7% and 6%
  Population Membrane Permeable-Phenotype (%): 3% and 1%
  Population Mitochondria Different-Phenotype (%): 4%
  Population Mitotic Cells (%): 54% and 52%
  Population Normal (%): 92% and 93%
  Population Pyknosed Nuclei (%): 8%
  Population Tubulin-Different-Phenotype (%): 13% and 17%
  Total Cell Count: 888 and 859
[4]
  Population Apoptotic (%): 53% and 62%
  Population Fragmented Nuclei (%): 3% and 5%
  Population Healthy Nuclei (%): 89% and 87%
  Population Hoechst High Intensity Objects (%): 8% and 11%
  Population Membrane Permeable-Phenotype (%): 1%
  Population Mitochondria Different-Phenotype (%): 16% and 20%
  Population Mitotic Cells (%): 46% and 37%
  Population Normal (%): 91% and 88%
  Population Pyknosed Nuclei (%): 7%
  Population Tubulin-Different-Phenotype (%): 51% and 49%
  Total Cell Count: 699 and 675
[5]
  Population Apoptotic (%): 18% and 9%
  Population Fragmented Nuclei (%): 13% and 11%
  Population Healthy Nuclei (%): 83% and 85%
  Population Hoechst High Intensity Objects (%): 7% and 8%
  Population Membrane Permeable-Phenotype (%): 5% and 3%
  Population Mitochondria Different-Phenotype (%): 0%
  Population Mitotic Cells (%): 81% and 90%
  Population Normal (%): 92% and 91%
  Population Pyknosed Nuclei (%): 3%
  Population Tubulin-Different-Phenotype (%): 5%
  Total Cell Count: 2132 and 1975
[6]
  Population Apoptotic (%): 20% and 37%
  Population Fragmented Nuclei (%): 11% and 8%
  Population Healthy Nuclei (%): 86% and 87%
  Population Hoechst High Intensity Objects (%): 12%
  Population Membrane Permeable-Phenotype (%): 3% and 2%
  Population Mitochondria Different-Phenotype (%): 2%
  Population Mitotic Cells (%): 80% and 62%
  Population Normal (%): 87%
  Population Pyknosed Nuclei (%): 2% and 4%
  Population Tubulin-Different-Phenotype (%): 39%
  Total Cell Count: 1182 and 985
